# Screens from PubChem.
# Compounds with a hit are over-represented: about 2.4% of the library has one in this group of screens.
# NTR1 agonist – NTR1 (human) agonism; 330,000 compounds, 0.17% hits; activation, % at 20 µM; NTR1-U2OS beta-arrestin-GFP spot imaging, agonist mode; AID 493036; P30989;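 active = activation at or above 40% of the spot to cytoplasm intensity ratio, with at least 20 cells analyzed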;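 also: 0% = DMSO without peptide and 100% = 100 nM NTR1 peptide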
# Target sequence (P30989 whole entry, looked up): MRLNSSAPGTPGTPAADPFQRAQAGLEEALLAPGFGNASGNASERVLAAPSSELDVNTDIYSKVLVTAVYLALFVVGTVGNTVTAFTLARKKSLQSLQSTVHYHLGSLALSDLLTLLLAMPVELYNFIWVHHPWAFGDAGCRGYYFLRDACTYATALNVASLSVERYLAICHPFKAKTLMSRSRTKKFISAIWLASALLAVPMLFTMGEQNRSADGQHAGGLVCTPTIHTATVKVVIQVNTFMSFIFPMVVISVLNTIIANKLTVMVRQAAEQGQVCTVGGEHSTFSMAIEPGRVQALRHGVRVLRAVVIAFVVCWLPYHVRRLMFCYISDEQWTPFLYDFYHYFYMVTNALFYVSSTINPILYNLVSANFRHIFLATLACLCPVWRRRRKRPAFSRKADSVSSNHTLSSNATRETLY
# MC4R ag barr – activates human MC4R beta-arrestin recruitment; P32245; U2OS MC4R beta-arrestin complementation, luminescence; percent of melanotan II response, DMSO zero; activation, % at 8.9 µM; 360,000 compounds, 0.98% hits; AID 540308;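 active = activation above a per-plate cutoff, the mean activation of sample wells on that plate plus 3 SD, cut at about 8% in these data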
# TbMetRS inhib – blocks T. brucei methionyl-tRNA synthetase activity. purified T. brucei MetRS, ATP depletion, Kinase-Glo luminescence. inhibition, % at 11.9 µM. 360,000 compounds, 0.4% hits. AID 624268;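 active = inhibition above a per-plate cutoff of the control wells' mean inhibition plus 3 SD, cut at about 5.5% in these data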;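 also: 0% = DMSO wells median and 100% = median of wells with control inhibitor compound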
#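 technique = Kinase-Glo luminescence, ATP depletion format | system = purified MetRS (methionyl-tRNA synthetase) enzyme from Trypanosoma brucei | timing = 15 min preincubation, 2 h reaction, all 25 °C | evaluation = percent inhibition versus plate control medians | dosing = single dose, 11.9 µM final nominal, 0.9% final DMSO | also added = substrates ATP, L-methionine and bulk Escherichia coli tRNA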
# MC4R antag cAMP – human MC4R antagonism in cAMP assay; MC4R-expressing cells, MTII-stimulated cAMP, LANCE TR-FRET; inhibition, % at 6.5 µM; 360,000 compounds, 0.48% hits; AID 540295;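 active = inhibition above its plate's cutoff, the mean of tested wells on that plate plus 3 SD, cut at about 29% in these data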;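 also: 0% = Melanotan II alone and 100% = Melanotan II plus saturating MCL0020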
#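 Material: human MC4R-expressing U2OS cells. Probe or stimulus: Melanotan II challenge. Dosing: 6.5 µM single dose. Times: 30-min compound, 1-h challenge, 1-h detection, room temperature. Technique: TR-FRET with Eu-cAMP and labeled anti-cAMP, 671 nm. Replication: singlicate.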
# TAG inh – inhibitors of triacylglycerol accumulation. H9c2 cells, Nile Red lipid (TAG) fluorescence; cells loaded with 200 µM oleic acid. inhibition, % at 12.5 µM. 230,000 compounds, 0.66% hits;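 active = pattern-corrected inhibition of lipid staining of at least 50% with the nuclear-stain viability signal not falling by more than 50%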;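 also: 0% = DMSO wells and 100% = triacsin C control wells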
# aDG glyco up – alpha-DG glycosylation activation | AID 624168 | activation, % at 10 µM | 360,000 compounds, 0.22% hits | Pro5-aDG cells, alpha-DG glycosylation AlphaScreen (IIH6); 0% Pro5, 100% B10-LARGE cell signal;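 active = activation of at least 8% versus controls, or a plate z-score of at least 8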;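 also: Pro5 are CHO cells carrying HIG-tagged alpha-DG that lacks glycosylation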
# An asterisk follows results filed as active; / = no result shown.
SMILES,NTR1 agonist,MC4R ag barr,TbMetRS inhib,MC4R antag cAMP,TAG inh,aDG glyco up
CN(C)C(=O)c1cccc(-c2cnc3c(NC=O)cc(-c4ccc(N(C)C)cc4)cn23)c1,/,8.6*,-0.2,-18.2,43.2,-0.3
COCCCN1C(=O)C(CC(=O)NCC2CCCCC2)CC(C(=O)N(C(C)C)C(C)C)=C1C (centres undefined),/,/,-0.1,/,/,-0.1
Cc1ccc(CNc2oc(COc3ccccc3Cl)nc2C#N)cc1,4.4,9.5*,-1.3,3.4,1.8,0.1
Cc1cc(C)cc(NC(=O)Cn2nnc(C(=O)NCc3ccccc3Cl)c2N)c1,-0.4,10.4*,0.2,0.4,/,0.4
C=C1C(=O)C=C[C@]2(C)C[C@@H]3OC(=O)[C@](C)(O)[C@H]3C[C@@H]12,2.7,-1.3,0.2,-0.1,57.2*,-0.3
Cc1ccc(S(=O)(=O)C[C@@H]2OC[C@H](Cc3ccccc3)N2S(=O)(=O)c2ccc(C)cc2)cc1,/,/,0.4,/,/,0.1
O=C(CSc1ccc(C(F)(F)F)cc1[N+](=O)[O-])Nc1ccccc1,-0.4,3.7,7.6*,1.0,/,0.1
Cc1c(C(=O)Oc2ccc(-c3cnc4ccccc4n3)cc2)cccc1[N+](=O)[O-],-0.9,2.8,-0.2,5.6,20.0,0.0
Nc1sc(-c2ccccc2)cc1C(=O)N1CCNCC1,/,/,-0.5,/,/,-0.2
Cc1ccc([C@H]2C[C@@H](O)[C@H](n3cc(COC(=O)c4ccccc4)nn3)CN2C(=O)c2cccs2)cc1,/,-0.8,-0.6,7.9,3.3,0.2
CN1CCc2c(sc(NC(=O)c3ccc4ccccc4c3)c2C(N)=O)C1,-0.8,-2.0,-0.2,6.9,27.9,18.7*
O=C(COC(=O)c1ccccc1)Nc1cc(S(=O)(=O)N2CCCCCC2)ccc1Cl,4.6,8.8*,0.4,6.9,-9.7,-0.1
CSc1cccc(NC(=O)C(=O)NCc2ccccc2)c1,0.5,8.7*,-1.0,-3.9,-10.9,-0.1
COC(=O)CN1C(=S)N(Cc2ccccc2)C(=O)C1CC(=O)Nc1ccc(Br)cc1 (centres undefined),7.2,7.8,64.2*,9.0,/,0.0
N#Cc1ccc(/C=C/C(=O)c2ccccc2)cc1,60.8*,-2.1,-0.6,19.0,/,0.2
Cc1onc(-c2c(F)cccc2Cl)c1C(=O)Oc1ccccc1,/,/,-1.1,/,/,-0.4
CC(=O)c1cccc(Nc2nc(-c3sc(N)nc3C)cs2)c1,-0.2,0.5,-0.5,-4.2,-1.5,0.0
COc1ccc(CNC(=O)COC(=O)c2cc(-c3ccc(Cl)s3)nc3ccccc23)cc1,2.5,9.2*,0.2,0.5,/,-0.1
CCCCc1cc(=O)oc2cc(C)cc(OCC(=O)Nc3cccnc3)c12,1.2,8.7*,-0.1,1.4,/,0.2
C=CC[C@H](CC(=O)N(CCO)Cc1ccccc1)C(=O)N[C@@H](COC(=O)[C@@H](CC=C)Cc1ccc(F)cc1)Cc1c[nH]c2ccccc12,20.4,-1.4,-1.1,7.6,34.4,0.0
CNc1nc(NCc2ccc(N(C)C)cc2)c2sccc2n1,/,-0.6,-0.2,-3.5,-15.8,1.0
OCCc1ccc(NCCc2cccs2)cc1,/,/,-0.2,/,/,-0.3
Brc1ccc2nc(C3CCCCC3)c(Cc3ccsc3)n2c1,/,/,0.7,/,/,-0.4
CC(C)NC(=O)NC(=O)CSc1nnc(COc2ccccc2F)n1C(C)C1CC2CCC1C2 (centres undefined),26.0,9.5*,-0.4,21.1,/,0.3
COc1ccc(NC(=O)CC2C(=O)N(C)C(=S)N2Cc2ccco2)cc1 (centres undefined),-3.8,-0.8,-0.2,-2.1,/,0.2
SMILES,NTR1 agonist,MC4R ag barr,TbMetRS inhib,MC4R antag cAMP,TAG inh,aDG glyco up
COc1cccc(C(=O)N2CCC[C@H]2C(=O)N2CCC[C@H]2C(=O)NCc2ccccn2)c1,/,/,-0.2,/,/,0.0
C=CCn1c(=O)c2ccc(C(=O)NCc3ccccc3)cc2n(Cc2cccc(Cl)c2)c1=O,1.0,9.5*,-1.0,-29.9,40.2,0.2
CC1(C(=O)NS(=O)(=O)c2cccc(Cl)c2)CCN1C(=O)C1(c2ccccc2)CC1 (centres undefined),/,-0.2,0.3,3.2,0.9,0.1
Nc1ccc(S(=O)(=O)Nc2nccc(/C=C/c3ccc([N+](=O)[O-])cc3)n2)cc1,-0.4,1.6,0.1,12.8,/,0.4
O=C(Cn1cnc([N+](=O)[O-])c1)Nc1cc(Oc2ccc(Cl)cc2Cl)cc([N+](=O)[O-])c1,7.4,1.2,78.4*,8.6,/,-0.1
CCCCCCCC[n+]1cccc(C(=O)N(CC)CC)c1,0.6,-2.1,0.0,7.9,/,-0.1
COc1cc(CNc2ccc(N3CCCC3)cc2)cc(Cl)c1OC,6.6,-3.0,0.2,-34.2,53.9*,-0.5
CCCCNC(=O)c1cc2c(=O)n3cccc(C)c3nc2s1,4.0,-1.6,-1.0,-1.7,/,0.2
CCNC(=O)N(C)c1c(CC)nc2ccc(C(=O)N3CCN(S(=O)(=O)CC)CC3)cn12,/,-0.6,-0.2,4.5,11.2,0.1
Oc1c(C(c2ccccn2)N2CCCCC2)cc(Cl)c2cccnc12 (centres undefined),7.0,-2.8,-0.9,25.3,86.7*,0.0
COc1ccc(OC)c(S(=O)(=O)Nc2ccc(-c3ccc4nnc(C)n4n3)cc2)c1,1.2,-0.8,-0.2,5.7,11.1,-0.1
O=C(Nc1ccc(N=Nc2ccccc2)cc1)c1ccccc1Cl,-0.3,9.5*,0.2,6.0,17.0,-0.1
CN(c1ccc(OCC(=O)OCC(=O)Nc2ccc(OC(F)F)cc2)cc1)S(=O)(=O)c1cccs1,4.8,-2.1,-0.2,9.1,-22.3,0.3
CCCCC(=O)N(C)c1c(C)nc2ccc(C(=O)N3CCN(c4ccccc4)CC3)cn12,/,0.3,-0.1,12.2,-7.9,-0.2
O=C(Nc1ccncc1)c1cc(-c2cccc(Br)c2)nc2ccccc12,15.4,21.6*,-0.4,17.6,23.3,1.0
COc1ccccc1C(=O)NC(=S)Nc1ccc(Cc2ccncc2)cc1,3.6,12.9*,0.0,14.6,/,0.1
CCN(CC)c1ccc(NC(=O)CSc2nc(C3CC3)nc3ccccc23)cc1C,1.0,8.9*,-0.8,-16.1,/,-0.3
O=C1Nc2ccccc2C1(c1ccccc1)c1ccccc1,-1.2,36.9*,-1.0,-0.8,-0.9,0.0
O=C(CCN1C(=O)/C(=C\c2ccccc2F)SC1=S)Nc1ccc(C(=O)O)c(O)c1,0.8,-2.9,-0.1,10.7,9.0,-0.1
